Screening results: PubChem, Broad Institute
HIV Env fusion – inhibitors of HIV Env-mediated cell fusion | HeLa-JRFL Env/CEM21 cell fusion, luciferase | inhibition, % at 12.3 µM | actives 1.1% (n = 360,000);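 active means mean replicate inhibition score of at least 50 and every replicate individually at or above 50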
Rtt109 HAT inh – C. albicans Rtt109 histone acetyltransferase inhibition; Q5AAJ8; purified Rtt109/Vps75, ThioGlo CoA-SH fluorescence, 4 h; inhibition, % at 34.9 µM; actives 0.16% (n = 330,000);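 active means inhibition of at least 50% in every replicate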
SR-BI DiI-HDL act – enhances SR-BI lipid uptake from DiI-HDL; activation, % at 12.5 µM; CHO ldlA[mSR-BI] cells, DiI-HDL uptake fluorescence, 3 h; 100 = double the neutral-control signal; actives 0.096% (n = 320,000);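 active means mean replicate activation of at least 60% and every replicate at or above 60%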
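system = CHO ldlA[mSR-BI] cells, LDL receptor-null, SR-BI overexpressing | medium = Ham's F12 with 0.5% BSA, HEPES 25 mM, pH 7.4 | probe or stimulus = DiI-HDL 10 µg/mL | compound dosing = single-point compound dose | incubation = compound exposure 3 h, 37 °C | technique = DiI fluorescence, bottom read | read-out = cell-associated DiI fluorescence as measure of HDL uptake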
SR-BI HDL uptake – inhibitors of mouse SR-BI mediated HDL lipid uptake; ldlA[mSR-BI] CHO cells, DiI-HDL uptake fluorescence, 3 h; inhibition, % at 12.5 µM; actives 0.96% (n = 320,000); AID 488896;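 active means mean replicate inhibition of at least 70% and a set share of replicates each scoring 70 or more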
Target sequence (Q61009 whole entry, looked up): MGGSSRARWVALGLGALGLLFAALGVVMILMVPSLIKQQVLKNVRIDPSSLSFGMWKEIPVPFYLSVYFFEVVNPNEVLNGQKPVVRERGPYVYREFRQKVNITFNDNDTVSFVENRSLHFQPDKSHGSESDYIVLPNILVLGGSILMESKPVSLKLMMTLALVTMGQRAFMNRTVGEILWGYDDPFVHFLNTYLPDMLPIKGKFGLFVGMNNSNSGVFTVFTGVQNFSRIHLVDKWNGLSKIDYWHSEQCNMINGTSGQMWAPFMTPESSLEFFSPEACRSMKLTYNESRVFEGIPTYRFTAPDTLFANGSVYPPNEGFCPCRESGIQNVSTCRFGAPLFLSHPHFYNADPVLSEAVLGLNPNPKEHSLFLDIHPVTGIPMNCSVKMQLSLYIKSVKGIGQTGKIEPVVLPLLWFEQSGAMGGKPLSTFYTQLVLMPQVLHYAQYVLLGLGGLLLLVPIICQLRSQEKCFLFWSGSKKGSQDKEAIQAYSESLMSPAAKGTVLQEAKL
N-glyco inh – blocks N-linked glycosylation in D54 reporter cells; D54 ERlucT glycosylation luciferase reporter, 24 h; percent of 100 nM tunicamycin response; reporter increase, % at 12.5 µM; actives 0.23% (n = 360,000);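 active means mean luciferase reporter signal, scaled so untreated is 0 and the glycosylation-blocking control 100, at or above a set limit in every replicate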;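 further: luciferase carries N-glycosylation sites so blocking glycosylation raises the light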
PglD inh – PglD (C. jejuni) enzyme inhibition | inhibition, % at 12.5 µM | actives 0.098% (n = 360,000) | purified PglD enzyme, DTNB colorimetric CoA detection; in the data active means inhibition above about 16%, passing the limit was not always enough
A number is an active result; [ ] = remark or other dose. Most compounds without a hit are left out; they make up all but 1.9% or so of the library.

Screening COc1ccccc1NC(=O)N(C)C[C@H]1OCc2ccccc2-c2c(n(C)c3ccccc23)C(=O)N([C@H](C)CO)C[C@H]1C returned PglD inh inactive.
Screening CC(C)NC(=O)NCC[C@@H]1CC[C@H](NC(=O)CN(C)C)[C@H](CO)O1 returned HIV Env fusion inactive and PglD inh inactive.
Screening CN(C)c1ccc2nc3ccc(=O)cc-3sc2c1 returned HIV Env fusion 66, N-glyco inh inactive and PglD inh inactive.
Screening CO[C@@H]1CN(C)C(=O)c2cc(NC(=O)C3CCC3)ccc2OC[C@@H](C)N(C(=O)c2ccccc2)C[C@H]1C returned PglD inh inactive.
For C[C@@H]1CCCCO[C@@H](CN(C)CC2CCCCC2)[C@H](C)CN([C@H](C)CO)C(=O)c2cc(NC(=O)Nc3ccc(F)cc3)ccc2O1 the results were HIV Env fusion 75.1[16.7 µM] and PglD inh inactive.
For CN(C)C(=O)c1ccc(-c2cccc(-c3nc(C(=O)N(C)C)cc4c3[C@@H](CCO)N([S@](=O)C(C)(C)C)C4)c2)cc1 the results were HIV Env fusion inactive and PglD inh inactive.
Screening O=C(N/N=C/c1cn[nH]c1-c1ccc(Cl)cc1)c1ccc([N+](=O)[O-])cc1 returned HIV Env fusion inactive, Rtt109 HAT inh inactive, SR-BI DiI-HDL act inactive, SR-BI HDL uptake 95 and N-glyco inh inactive.
`C[C@@H]1CCCCO[C@@H](CN(C)C)[C@H](C)CN([C@H](C)CO)C(=O)c2cc(NC(=O)C3CCCCC3)ccc2O1` gave HIV Env fusion inactive.
Screening CCCCCn1c(=O)[nH]c2cc(C(=O)NCc3ccc4c(c3)OCO4)ccc2c1=O returned HIV Env fusion inactive, Rtt109 HAT inh inactive, SR-BI DiI-HDL act inactive, SR-BI HDL uptake inactive, N-glyco inh inactive and PglD inh inactive.
Screening COc1cc(/C=C(\C#N)c2nc3ccccc3s2)ccc1OCC(=O)Nc1ccccc1 returned Rtt109 HAT inh inactive, SR-BI DiI-HDL act inactive, SR-BI HDL uptake inconclusive and N-glyco inh 71.
`O=C(CCC(=O)NCCCc1ccccc1)NCCCc1ccccc1` gave HIV Env fusion inactive, Rtt109 HAT inh inactive, SR-BI DiI-HDL act 62, SR-BI HDL uptake inactive and N-glyco inh inactive.
CCN1C(=O)[C@H]2[C@@H](c3ccc(C)cc3)N3C(=O)N(c4ccccc4)C(=O)[C@@]3(Cc3ccc(Cl)cc3)[C@H]2C1=O was read as Rtt109 HAT inh inactive, SR-BI DiI-HDL act inactive, SR-BI HDL uptake inactive, N-glyco inh inactive and PglD inh inactive.
Screening C[C@@H]1CN([C@@H](C)CO)C(=O)c2cc(N(C)C)ccc2O[C@@H](C)CCCCO[C@H]1CN(C)C(=O)CCC(F)(F)F returned HIV Env fusion inactive and PglD inh inactive.
Cc1cc(/C=N/n2c(COc3ccccc3C)nc3ccccc3c2=O)c(O)c([N+](=O)[O-])c1 was read as HIV Env fusion inactive, SR-BI DiI-HDL act inactive, SR-BI HDL uptake 144 and N-glyco inh inactive.
`CCC(=O)Nc1cc(C)c(OC)c(C)c1` gave HIV Env fusion inactive, Rtt109 HAT inh 52, SR-BI DiI-HDL act inactive, SR-BI HDL uptake inactive and N-glyco inh inactive.
For CCC1=NN(C(=O)c2cccc([N+](=O)[O-])c2)C(O)(c2ccc(C)cc2)C1 (stereo not given) the results were HIV Env fusion inactive, Rtt109 HAT inh inactive, SR-BI DiI-HDL act inactive, SR-BI HDL uptake 76.0, N-glyco inh inactive and PglD inh inactive.
For Cc1occc1C(=O)N/N=C/C1=C(N2CCOCC2)C(=C\c2ccc(Cl)cc2Cl)/CC1 the results were HIV Env fusion inactive, Rtt109 HAT inh inactive, SR-BI DiI-HDL act inactive, SR-BI HDL uptake 77, N-glyco inh inactive and PglD inh inactive.
`Oc1ccc(C[C@H]2CN([C@@H](Cc3ccccc3)CN3CCC[C@@H]3CN3C(=S)NC[C@@H]3Cc3ccccc3)C(=S)N2CC2CCCCC2)cc1` gave HIV Env fusion inactive, N-glyco inh inactive and PglD inh inactive.
Screening COc1ccc(NC(=O)Nc2cccc3c2O[C@H](CN(C)Cc2ccccc2)[C@H](C)CN([C@H](C)CO)C3=O)cc1 returned HIV Env fusion inactive and PglD inh inactive.
COc1ccccc1-c1cnn2c(NC3CCCC3)cc(C)nc12 was read as HIV Env fusion inactive, Rtt109 HAT inh inactive, SR-BI DiI-HDL act inactive, SR-BI HDL uptake 86.4, N-glyco inh inactive and PglD inh inactive.
Screening CS(=O)(=O)Nc1ccc2c(c1)[C@@H]1C[C@@H](CC(=O)N3CCc4ccccc4C3)O[C@H](CO)[C@@H]1O2 returned HIV Env fusion 63[16.7 µM] and PglD inh inactive.
For COc1ccccc1/C=N/NC(=O)c1ccc(-c2ccccc2)cc1 the results were HIV Env fusion inactive, Rtt109 HAT inh inactive, SR-BI DiI-HDL act inactive, SR-BI HDL uptake 78.9 and N-glyco inh inactive.
`CC(C)(C)c1ccc(C(=O)NCC(=O)N/N=C/c2cccs2)cc1` gave HIV Env fusion inactive, Rtt109 HAT inh inactive, SR-BI DiI-HDL act inactive, SR-BI HDL uptake inactive, N-glyco inh inactive and PglD inh inactive.
`CCOc1ccc(CCN2C(=S)N([C@@H](Cc3ccccc3)CN3CCC[C@@H]3CN3C(=S)NC[C@@H]3Cc3ccc(O)cc3)C[C@@H]2CC(C)C)cc1` gave HIV Env fusion 64, N-glyco inh inactive and PglD inh inactive.
For Cc1ncc(CO)c(/C=N/NC(=O)c2cc3c(s2)CCCC3)c1O the results were HIV Env fusion inactive, Rtt109 HAT inh inactive, SR-BI DiI-HDL act inactive, SR-BI HDL uptake 104 and N-glyco inh inactive.
`C[C@H](CO)N1C[C@H](C)[C@H](CN(C)C(=O)C2CC2)Oc2cc(-c3ccccc3F)ccc2S1(=O)=O` gave HIV Env fusion inactive and PglD inh inactive.
For CC1=CC2C(C(O)CC3(C)C2CC(C)C32OCOC23COCO3)C2(C)C/C(=C\O)C(=O)C=C12 (stereo not given) the results were HIV Env fusion 113, Rtt109 HAT inh inactive, SR-BI DiI-HDL act inactive, SR-BI HDL uptake inactive and N-glyco inh inactive.
Screening CCCN1C[C@@H](C)[C@@H](OC)CN(C)C(=O)c2ccc(NS(=O)(=O)c3ccccc3)cc2OC[C@@H]1C returned HIV Env fusion inactive and PglD inh inactive.
Screening COc1ccc(C(=O)CSc2nn3c(=O)c(C(C)(C)C)nnc3s2)cc1 returned Rtt109 HAT inh inactive and N-glyco inh 34.
Screening CO[C@H]1CN(C)C(=O)c2ccc(NC(C)=O)cc2OC[C@H](C)N(CCc2ccccc2)C[C@H]1C returned PglD inh inactive.
COc1ccc([C@@H]2[C@@H]3C(=O)N(C(C)(C)C)C(=O)[C@@H]3[C@]3(Cc4ccc(Cl)cc4)C(=O)N(c4cccc(F)c4)C(=O)N23)cc1 was read as HIV Env fusion 107, Rtt109 HAT inh inactive, SR-BI DiI-HDL act inactive, SR-BI HDL uptake inactive, N-glyco inh inactive and PglD inh inactive.
For CCOc1ccc(NC(=O)CN2CCN(CC(=O)Nc3ccccc3OC)CC2)cc1 the results were HIV Env fusion inactive, Rtt109 HAT inh inactive, SR-BI DiI-HDL act inactive, SR-BI HDL uptake 78, N-glyco inh inactive and PglD inh inactive.
